PTEN del growth = suppresses growth of cells with PTEN deletion; HCT116 PTEN-null viability, CellTiter-Glo, 60 h; hits give low values; viability, % at 10 µM; 1.2% of 140,000 active; AID 827;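 active means viability at or below a set limit, 4 SD under the median of all tested compounds, cut at about 3.7% in these data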;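 further: PTEN knockout HCT116 line with beta catenin targeted HCT116 as companion control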
Fibroblast inh = blocks proliferation of human lung fibroblasts. viability, % at 10 µM. 1.1% of 85,000 active. LL 47 human lung fibroblast viability, ATP luminescence; hits give low values;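 active means viability at or below 50% in the single dose screen; inactive means viability above 50%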;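 further: compound exposure lasted 72 h before the ATP readout; 100% = median luminescence of untreated cell-only wells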
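Material: human LL 47 lung fibroblast cells; quantity: 1,150 cells/well; medium: IMEM plus 15% FBS; doses: 0.1% DMSO in all compound wells; timing: overnight attachment after seeding, then 72 h compound exposure at 37 °C; detection: CellTiter-Glo luminescence; measure: % viability of median cell-only signal; controls: cell-only wells, no compound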
H69AR growth 86K = blocks growth of human H69AR lung tumor cells. H69AR lung tumor viability, ATP luminescence, 72 h; hits give low values. viability, % at 10 µM. 6% of 85,000 active;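 active means viability at or below 40%; inactive means viability above 40%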;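 further: multidrug resistant small cell line overexpressing MRP-1 efflux transporter; 100% = mean luminescence of untreated control wells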
HUVEC inhibit = inhibitors of human endothelial cell proliferation; HUVEC proliferation, CellTiter-Glo luminescence, 72 h; hits give low values; viability, % at 10 µM (by protocol); 1.1% of 86,000 active;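 active means viability at or below 30%; inactive means viability above 30%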;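 further: 100% = median luminescence of DMSO-only cell control wells on each plate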
bCat KO growth = beta-catenin-lacking colon tumor cell growth suppression. viability, % at 10 µM. HCT116 beta-catenin knockout viability, CellTiter-Glo, 60 h; hits give low values. AID 818. 1.5% of 140,000 active;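 active means viability at or under a set limit, the compound median less 4 SD, cut at about 6% in these data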;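 further: 0% = Hyamine 1622 control at 20 µM and 100% = untreated cell control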
Starred values were filed as active, the others as inactive; / = no result shown. The entries come from a sample that favours hits as a whole.

SMILES | PTEN del growth | Fibroblast inh | H69AR growth 86K | HUVEC inhibit | bCat KO growth
COCCn1cnc2c(c1=O)c1nc3ccccc3nc1n2/N=C/c1cccc(OC)c1OC | / | 96 | 39* | 67 | /
Cc1ccc(S(=O)(=O)c2c(C)nn(C(C)(C)C)c2OC(=O)c2ccc(Br)o2)cc1 | 87 | 102 | 37* | 13* | 96
CCOc1ccc(CN2CCN(CC(O)Cn3c4ccccc4c4ccccc43)CC2)cc1 (stereo unspecified) | 1.6* | / | / | / | 1.5*
O=c1c2ccccc2oc2nc(-c3cccs3)n(CCc3ccccc3)c(=O)c12 | 92 | / | / | / | 90
C/C(=N/Nc1ccc(C(=O)O)cc1)c1ccc(O)c(O)c1O | 91 | / | / | / | 87
c1ccc(N(c2ccccc2)c2nc(N3CCCC3)nc(-n3ccnc3)n2)cc1 | 48 | 63 | 20* | 44 | 57
CCCCNC(=O)NC1(C(F)(F)F)Oc2ccccc2O1 | 94 | 93 | 22* | 64 | 84
COc1ccc2c(c1)C(SCC(=O)NCCc1ccc(Cl)cc1)CC(C)(C)O2 (stereo unspecified) | 84 | / | / | / | 94
CC1CCCCN1C(=O)CSc1nnc(-c2c[nH]c3ccccc23)o1 (stereo unspecified) | 100 | 101 | 22* | 102 | 97
Cc1ccc(CN2CCN(/N=C/c3cc(Br)cc(Br)c3O)CC2)c(C)c1 | 93 | / | / | / | 86
CCCCN1C2CCCC1CC(NC(=O)N(C(C)C)C(C)C)C2 (stereo unspecified) | / | 103 | 71 | 105 | /
CC1CCCN(CCOCCOc2ccc(Br)cc2Cl)C1 (stereo unspecified) | 54 | / | / | / | 54
O=C(Cn1cncc1-c1ccc([N+](=O)[O-])cc1)Nc1ccccc1F | 81 | / | / | / | 86
CCOc1ccc(C(=O)C(CN2CCOCC2)c2ccccc2)cc1 (stereo unspecified) | 2.7* | / | / | / | 3.1*
CC(C)c1ccc(-c2nc(N3CCCC3)nc3n[nH]c(N)c23)cc1 | 82 | 75 | 11* | 57 | 92
CC12CCC(c3c(C(=O)O)nn(-c4ccccc4)c31)C2(C)C (stereo unspecified) | 103 | 98 | 85 | 107 | 93
CCOc1ccc(Br)cc1/C(C)=N\NC1=NCCN1 | 15 | 52 | 18* | 58 | 14
CCSc1nnc(NC(=O)CCc2ccc(OC)cc2)s1 | 101 | / | / | / | 93
COC(=O)C(NC(C)=O)(Nc1nc(C)cs1)C(F)(F)F (stereo unspecified) | 112 | 95 | 96 | 90 | 118
COc1cc(/C=C/C(=O)OCC(=O)NCc2cccs2)ccc1OCC#N | 100 | / | / | / | 75
CCOC(=O)c1[nH]c(C)c(/C(O)=C2\C(=O)C(=O)N(CCN(C)C)C2c2ccc(C)o2)c1C (stereo unspecified) | 35 | 97 | 19* | 75 | 32
Cc1cc(C(=O)NNC(=S)NC(=O)/C=C/c2ccccc2Cl)n[nH]1 | 70 | 80 | 36* | 80 | 76
COc1cccc(-c2cc(C(=O)Nc3cc(OC)c(OC)c(OC)c3)no2)c1 | 24 | 75 | 17* | 50 | 33
Cc1cc(C)c2cc3c(N)c(C(=O)N4CCc5ccccc5C4)sc3nc2c1 | 97 | / | / | / | 93
O=C1C=CC(=O)N1c1ccc(OC(F)F)cc1 | 103 | / | / | / | 87
SMILES | PTEN del growth | Fibroblast inh | H69AR growth 86K | HUVEC inhibit | bCat KO growth
CCOc1ccc2nc(Cl)c(/C=C/C(=O)c3ccco3)cc2c1 | 6 | 93 | 8.9* | 77 | 14
C#CCn1c(=NC(=O)c2ccc(Br)s2)sc2cc(NC(C)=O)ccc21 | 96 | / | / | / | 93
O=C(CC(NC(=O)C(F)(F)F)c1ccccc1)Nc1nnc(CCc2ccccc2)s1 (stereo unspecified) | 89 | / | / | / | 97
COC(=O)Nc1ccc(S(=O)(=O)N2c3ccccc3CCC2C)cc1 (stereo unspecified) | 20 | 49* | 16* | 69 | 19
C/C(=N\O)C(=O)C(CN1CCCCC1)CN1CCCCC1 | 82 | 15* | 0.4* | 74 | 100
C=CCSC(=C(C#N)C#N)c1cc2c([nH]1)CCCC2 | 1.9* | 7.4* | 1.3* | 17* | 2.6*
Oc1ccc(Br)cc1-c1cc(-c2ccccc2)n[nH]1 | 19 | 71 | 6.3* | 27* | 13
CCOC(=O)CSc1ncnc2c(C(=O)OCC)c3n(c12)CCC3 | 96 | / | / | / | 97
Cc1cc(C)n(CC(=O)NCc2cc(-c3nn(C)c(=O)c4ccccc34)ccc2C)n1 | 97 | 96 | 30* | 94 | 89
CCOC(=O)N1CCC(Nc2c(N3CCN(c4cc(Cl)ccc4C)CC3)c(=O)c2=O)CC1 | 59 | 90 | 64 | 82 | 63
CCOC(=O)c1sc(NC(=O)c2ccccc2)cc1C | 65 | / | / | / | 78
